This is an account of results in ChEMBL document CHEMBL1145492, “Comparison of the phosphorylation of 4'-ethynyl 2',3'-dihydro-3'-deoxythymidine with that of other anti-human immunodeficiency virus thymidine analogs” (Antimicrob Agents Chemother, 2007).

Substrate in series [1]: Cc1cn([C@H]2C=C[C@@H](COP(=O)(O)O)O2)c(=O)[nH]c1=O
Kind of series: (§1) Activity for human recombinant TMP kinase. The method in brief:
(§2)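 Substrate ranges were TMP 6.25–100 μM and analog MPs 6.25–250 μM. Reactions were stopped at various times with TCA and neutralized with trioctylamine/trichlorotrifluoroethane. Km and kcat came from Lineweaver-Burk plots. Relative efficiency is kcat/Km with D4TMP as 100%. Mean ± SD of three experiments.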

Substrate in series [2]: Cc1cn([C@H]2C[C@H](N=[N+]=[N-])[C@@H](COP(=O)(O)O)O2)c(=O)[nH]c1=O
The description is as §1. The method in brief:
as §2

Substrate in series [3]: Cc1cn([C@H]2C[C@H](O)[C@@H](COP(=O)(O)O)O2)c(=O)[nH]c1=O
The description is as §1. An outline of the steps:
as §2

B1: Thymidylate kinase (Homo sapiens), P23919 (protein)
chain: MAARRGALIVLEGVDRAGKSTQSRKLVEALCAAGHRAELLRFPERSTEIGKLLSSYLQKKSDVEDHSVHLLFSANRWEQVPLIKEKLSQGVTLVVDRYAFSGVAFTGAKENFSLDWCKQPDVGLPKPDLVLFLQLQLADAAKRGAFGHERYENGAFQERALRCFHQLMKDTTLNWKMVDASKSIEAVHEDIRVLSEDAIRTATEKPLGELWK
A word on the Km: it is the substrate concentration at which the rate is half of its maximum. For orientation: kcat means the number of substrate molecules converted per active site and unit of time at saturation. On to B1, for which the Michaelis-Menten constant (Km) came out at 22 µM in series [1], 7.6 µM in series [2] and 8.3 µM in series [3]. In addition, the kcat was determined as 0.093 s⁻¹ in series [1], 0.018 s⁻¹ in series [2] and 1.8 s⁻¹ in series [3].
